The M2OR odorant receptor database

What was measured:
Conditions in all cases: stereoisomer not certain
OR51I2 (Homo sapiens) = target: T1, OR51I2 (Homo sapiens) (UniProt Q9H344)
T1 sequence (whole entry): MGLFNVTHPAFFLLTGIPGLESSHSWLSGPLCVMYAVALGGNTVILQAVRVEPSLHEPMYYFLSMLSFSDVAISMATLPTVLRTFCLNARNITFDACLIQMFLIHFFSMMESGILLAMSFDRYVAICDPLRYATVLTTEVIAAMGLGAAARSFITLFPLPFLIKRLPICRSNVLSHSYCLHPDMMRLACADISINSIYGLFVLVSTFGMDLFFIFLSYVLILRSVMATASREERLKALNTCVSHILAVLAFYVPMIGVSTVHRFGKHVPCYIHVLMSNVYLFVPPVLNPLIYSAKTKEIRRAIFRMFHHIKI
How it was run: (§1)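 Each entry records the cell line, G-protein, co-transfected protein and tags used. Methods varied with the source, often transient luciferase assays in mammalian cell lines. A receptor–molecule pair is called responsive (active) if the original authors judged its signal statistically different from baseline and non-responsive (inactive) otherwise.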

OR51J1 (Homo sapiens) = target: T2, OR51J1 (Homo sapiens) (UniProt Q9H342)
T2 sequence (whole entry): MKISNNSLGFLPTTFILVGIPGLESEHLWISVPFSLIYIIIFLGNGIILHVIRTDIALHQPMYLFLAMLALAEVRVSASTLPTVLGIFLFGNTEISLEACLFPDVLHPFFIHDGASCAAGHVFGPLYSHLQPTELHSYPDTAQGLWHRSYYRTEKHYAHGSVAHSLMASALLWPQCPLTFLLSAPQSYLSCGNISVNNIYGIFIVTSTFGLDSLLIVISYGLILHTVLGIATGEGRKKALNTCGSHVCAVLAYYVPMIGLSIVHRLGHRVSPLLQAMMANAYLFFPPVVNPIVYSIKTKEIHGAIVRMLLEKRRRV
How it was run: as §1

OR51L1 (Homo sapiens) = target: T3, OR51L1 (Homo sapiens) (UniProt Q8NGJ5)
T3 sequence (whole entry): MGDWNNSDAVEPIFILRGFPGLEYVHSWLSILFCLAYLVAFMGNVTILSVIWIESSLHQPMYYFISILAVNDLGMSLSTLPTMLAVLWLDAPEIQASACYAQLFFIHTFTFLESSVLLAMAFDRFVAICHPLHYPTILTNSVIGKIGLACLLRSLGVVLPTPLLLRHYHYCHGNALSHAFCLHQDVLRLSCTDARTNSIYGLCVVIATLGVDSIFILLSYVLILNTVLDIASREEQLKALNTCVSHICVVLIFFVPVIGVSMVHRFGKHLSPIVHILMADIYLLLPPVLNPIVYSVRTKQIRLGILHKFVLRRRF
How it was run: as §1

OR51M1 (Homo sapiens) = target: T4, OR51M1 (Homo sapiens) (UniProt Q9H341)
T4 sequence (whole entry): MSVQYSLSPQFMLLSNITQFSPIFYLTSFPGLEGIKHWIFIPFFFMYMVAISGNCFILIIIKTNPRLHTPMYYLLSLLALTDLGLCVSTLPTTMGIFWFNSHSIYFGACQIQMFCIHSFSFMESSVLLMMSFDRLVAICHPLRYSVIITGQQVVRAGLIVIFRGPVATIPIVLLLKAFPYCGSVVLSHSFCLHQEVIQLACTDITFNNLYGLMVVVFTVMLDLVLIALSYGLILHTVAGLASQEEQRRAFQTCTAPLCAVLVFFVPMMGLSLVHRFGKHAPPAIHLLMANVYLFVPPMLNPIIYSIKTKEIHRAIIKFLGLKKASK
How it was run: as §1

OR51Q1 (Homo sapiens) = target: T5, OR51Q1 (Homo sapiens) (UniProt Q8NH59)
T5 sequence (whole entry): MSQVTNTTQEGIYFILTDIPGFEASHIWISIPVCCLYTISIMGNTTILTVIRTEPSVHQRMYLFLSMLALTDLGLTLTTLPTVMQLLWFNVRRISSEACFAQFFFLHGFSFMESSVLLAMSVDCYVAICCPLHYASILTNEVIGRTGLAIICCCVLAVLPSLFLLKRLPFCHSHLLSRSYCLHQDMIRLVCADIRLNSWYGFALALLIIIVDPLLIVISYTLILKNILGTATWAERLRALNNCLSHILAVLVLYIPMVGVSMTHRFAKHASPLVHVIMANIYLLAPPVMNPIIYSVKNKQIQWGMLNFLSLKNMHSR
How it was run: as §1

OR51S1 (Homo sapiens) = target: T6, OR51S1 (Homo sapiens) (UniProt Q8NGJ8)
T6 sequence (whole entry): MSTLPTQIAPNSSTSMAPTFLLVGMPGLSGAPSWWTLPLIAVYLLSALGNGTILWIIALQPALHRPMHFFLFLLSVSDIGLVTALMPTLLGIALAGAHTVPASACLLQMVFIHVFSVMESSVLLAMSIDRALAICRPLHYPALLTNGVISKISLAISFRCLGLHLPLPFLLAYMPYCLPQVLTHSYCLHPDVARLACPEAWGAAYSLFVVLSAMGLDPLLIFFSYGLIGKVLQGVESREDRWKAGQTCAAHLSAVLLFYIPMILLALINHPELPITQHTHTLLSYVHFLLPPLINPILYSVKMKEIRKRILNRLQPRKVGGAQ
How it was run: as §1

OR51T1 (Homo sapiens) = target: T7, OR51T1 (Homo sapiens) (UniProt Q8NGJ9)
T7 sequence (whole entry): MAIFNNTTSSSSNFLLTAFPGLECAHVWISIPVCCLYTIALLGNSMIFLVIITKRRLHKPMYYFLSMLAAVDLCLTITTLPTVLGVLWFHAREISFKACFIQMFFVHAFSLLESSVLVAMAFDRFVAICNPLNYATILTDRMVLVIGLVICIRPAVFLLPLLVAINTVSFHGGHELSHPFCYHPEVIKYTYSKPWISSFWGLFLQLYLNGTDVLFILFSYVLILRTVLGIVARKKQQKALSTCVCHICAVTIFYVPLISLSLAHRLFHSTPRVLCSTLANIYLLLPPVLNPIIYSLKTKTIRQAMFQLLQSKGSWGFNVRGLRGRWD
How it was run: as §1

OR51V1 (Homo sapiens) = target: T8, OR51V1 (Homo sapiens) (UniProt Q9H2C8)
T8 sequence (whole entry): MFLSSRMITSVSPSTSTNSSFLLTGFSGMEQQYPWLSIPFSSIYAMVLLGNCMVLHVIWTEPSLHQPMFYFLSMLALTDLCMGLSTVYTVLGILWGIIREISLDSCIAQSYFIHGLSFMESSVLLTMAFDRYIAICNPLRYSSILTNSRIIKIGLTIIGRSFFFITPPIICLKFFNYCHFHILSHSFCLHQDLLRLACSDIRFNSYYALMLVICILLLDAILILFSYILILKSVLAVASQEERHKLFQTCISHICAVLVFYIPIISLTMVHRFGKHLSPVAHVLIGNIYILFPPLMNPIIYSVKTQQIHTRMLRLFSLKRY
How it was run: as §1

OR52A1 (Homo sapiens) = target: T9, OR52A1 (Homo sapiens) (UniProt Q9UKL2)
T9 sequence (whole entry): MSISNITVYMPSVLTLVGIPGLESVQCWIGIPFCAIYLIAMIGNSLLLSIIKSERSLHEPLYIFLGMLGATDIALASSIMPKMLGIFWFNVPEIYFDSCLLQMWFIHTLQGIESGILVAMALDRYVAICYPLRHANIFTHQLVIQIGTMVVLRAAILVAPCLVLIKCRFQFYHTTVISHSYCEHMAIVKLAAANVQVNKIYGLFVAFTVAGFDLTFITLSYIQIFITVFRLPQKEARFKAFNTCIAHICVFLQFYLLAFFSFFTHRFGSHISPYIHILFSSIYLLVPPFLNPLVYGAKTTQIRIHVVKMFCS
How it was run: as §1

OR52A4P (Homo sapiens) = target: T10, OR52A4P (Homo sapiens) (UniProt A6NMU1)
T10 sequence (whole entry): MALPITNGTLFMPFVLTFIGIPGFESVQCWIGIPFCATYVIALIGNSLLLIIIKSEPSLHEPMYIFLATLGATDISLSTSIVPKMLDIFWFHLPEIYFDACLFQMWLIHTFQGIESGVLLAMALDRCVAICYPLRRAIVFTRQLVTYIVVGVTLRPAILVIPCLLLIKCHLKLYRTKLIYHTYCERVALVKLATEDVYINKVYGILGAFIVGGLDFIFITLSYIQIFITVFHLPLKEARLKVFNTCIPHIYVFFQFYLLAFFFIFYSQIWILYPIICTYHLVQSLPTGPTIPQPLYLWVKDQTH
How it was run: as §1

Measured: odorant receptor agonist call

CCCCCC1CCCC(=O)O1 (stereo not given)
inactive: all assays above

CC(C)=CCCC(C)=CCO
inactive: OR51L1 (Homo sapiens)

CCCCOC(=O)C(C)OC(=O)CCC (stereo not given)
inactive: OR51L1 (Homo sapiens)

CCCCCCCC(=O)[O-].[H+]
inactive: OR51L1 (Homo sapiens)

CCC(=O)O
inactive: OR51L1 (Homo sapiens)

CC1=NC(C)C(C)S1 (stereo not given)
not listed: OR51T1 (Homo sapiens) | OR52A4P (Homo sapiens)
inactive: all other assays above

CC1=C(O)C(=O)C(C)O1 (stereo not given)
not listed: OR51T1 (Homo sapiens) | OR52A4P (Homo sapiens)
inactive: all other assays above

CCC(S)C(C)CO (stereo not given)
inactive: all assays above

COc1cc(C(=O)O)ccc1O
inactive: OR51L1 (Homo sapiens)

CCCC(=O)C(C)=O
inactive: OR51L1 (Homo sapiens)

CCCCC(=O)O
inactive: OR51L1 (Homo sapiens)

CC1=C(O)C(=O)OC1C (stereo not given)
not listed: OR51T1 (Homo sapiens) | OR52A4P (Homo sapiens)
inactive: all other assays above

CCCCCCCO
inactive: OR51L1 (Homo sapiens)

CC(=O)c1c(C)c([N+](=O)[O-])c(C(C)(C)C)c([N+](=O)[O-])c1C
inactive: all assays above

Cc1cnc(C)c(C)n1
not listed: OR51T1 (Homo sapiens) | OR52A4P (Homo sapiens)
inactive: all other assays above

CCCCCC(=O)C(C)C(C)=O (stereo not given)
inactive: all assays above
